Test results as given in ChEMBL document CHEMBL1127690, “Antiinflammatory 4,5-diarylpyrroles: synthesis and QSAR” (J Med Chem, 1994).

Tests used:
[1] = Maximum blood level reached after an oral dose of 14.7 uM/kg intravenous route; type: ADME, organism-based; settings: in vivo
[2] = Gastrointestinal safety of a compound relative to indomethacin and piroxicam; type: ADME
Procedure, shortened: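 Male Sprague-Dawley rats (~165 g) received a single oral dose of drug or vehicle. Stomach and small intestine were examined for mucosal lesions under a 10× dissecting microscope in coded, randomized order. Any single lesion counted as positive. TD50 was calculated by the moving-average method.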

Rattus norvegicus [3] = species: Rattus norvegicus; test: Antiinflammatory activity against adjuvant induced arthritis in male charles river rats; type: functional
[4] = Elimination half life at dose of 14.7 uM/kg intravenous route; type: ADME, organism-based; settings: in vivo
Rattus norvegicus [5] = test: Safety assessment in adjuvant induced arthritis rat model (AA),po; type: functional; settings: for ED50: read-out: ED50
[6] = TD50/ED50 value of the compound; type: functional
Procedure, shortened: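 Ratio of the GI lesion TD50 to the established adjuvant arthritis paw ED50, both measured orally in rats.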

[7] = Volume of distribution at dose of 14.7 uM/kg intravenous route; type: ADME, organism-based; settings: in vivo
[8] = Elimination half life at dose of 14.7 uM/kg oral route; type: ADME, organism-based; settings: in vivo
[9] = Maximum blood level reached after an oral dose 14.7 uM/kg oral route; type: ADME, organism-based; parameters: dose 14.7 uM/kg, route oral; settings: in vivo
[10] = Maximum blood level reached after an dose of 10.6 uM/kg intravenously; type: ADME, organism-based; parameters: dose 10.6 uM/kg, route intravenous; settings: in vivo, iv
[11] = Elimination half life at dose of 10.6 uM/kg intravenously; type: ADME, organism-based; settings: in vivo, iv
[12] = Volume of distribution at dose of 10.6 uM/kg intravenously; type: ADME, organism-based; settings: in vivo, iv
[13] = Maximum blood level reached at dose of 10.6 uM/kg orally; type: ADME, organism-based; parameters: dose 10.6 uM/kg, route oral; settings: in vivo, po
[14] = Elimination half life at dose of 10.6 uM/kg orally; type: ADME, organism-based; settings: in vivo, po
[15] = Bioavailability at a dose of 7.1 uM/kg, iv; type: ADME, organism-based; settings: eutheria, in vivo
[16] = Volume of distribution at a dose of 7.1 uM/kg, iv; type: ADME, organism-based; settings: in vivo
[17] = Elimination half life at a dose of 7.1 uM/kg, iv; type: ADME, organism-based; settings: in vivo
[18] = Maximum blood level reached after an oral dose of 5.0 mg/kg; type: ADME, organism-based; parameters: dose 5 mg/kg, route oral; settings: in vivo
[19] = Cmax value at a dose of 7.1 uM/kg, iv; type: ADME, organism-based; parameters: dose 7.1 uM/kg, route intravenous; settings: in vivo
[20] = Elimination half life at a dose of 14.3 uM/kg, po; type: ADME, organism-based; settings: in vivo
Rattus norvegicus [21] = test: Safety assessment in adjuvant induced arthritis rat model (AA),day 18,po; type: functional; settings: 432 h, read-out: ED50
[22] = Elimination half life at a dose of 6.3 uM/kg iv; type: ADME, organism-based; settings: in vivo
[23] = Ratio (12-day no effect/AA ED50) of the compound; type: functional
Procedure, shortened: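 Maximum no-effect dose from the 12-day study divided by the adjuvant arthritis ED50. […] Read-outs were mortality, pharmacologic or toxic signs, body and organ weights and gross necropsy.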

[24] = Elimination half life at a dose of 12.7 uM/kg, po; type: ADME, organism-based; settings: in vivo
[25] = Cmax value at a dose of 6.3 uM/kg, iv; type: ADME, organism-based; parameters: dose 6.3 uM/kg, route intravenous; settings: in vivo
Rattus norvegicus [26] = species: Rattus norvegicus; test: Compound was evaluated for 12 day tolerance in long evans rats; type: functional
[27] = Cmax value at a dose of 12.7 uM/kg, po; type: ADME, organism-based; parameters: dose 12.7 uM/kg, route oral; settings: in vivo
[28] = Volume of distribution at a dose of 6.3 uM/kg, iv; type: ADME, organism-based; settings: in vivo

With `CS(=O)(=O)c1ccc(-c2[nH]c(C#N)cc2-c2ccc(F)cc2)cc1` the Cmax [1] was 4.1 uM l-1, the TD50 [2] was > 381 µmol/kg and the ED50 (Rattus norvegicus [3]) was 1.3 mg/kg. For the same molecule, the half-life [4] was 13.7 h, the ED50 (Rattus norvegicus [5]) was 3.82 µmol/kg and the TD50/ED50 [6] was > 100. The Vd [7] was 5.7 L/kg, the half-life [8] was 17.3 h and the Cmax [9] was 2.9 uM l-1.

In the case of `CS(=O)(=O)c1ccc(-c2[nH]c(F)cc2-c2ccc(F)cc2)cc1`, the ED50 (Rattus norvegicus [3]) is reported as 0.31 mg/kg.

In the case of `CS(=O)(=O)c1ccc(-c2[nH]c(Br)c(Br)c2-c2ccc(F)cc2)cc1`, the TD50 [2] is reported as > 211 µmol/kg, the ED50 (Rattus norvegicus [3]) is reported as 1.94 mg/kg and the Cmax [10] is reported as 2.8 uM l-1. For the same molecule, the half-life [11] was 29.3 h, the ED50 (Rattus norvegicus [5]) was 4.1 µmol/kg and the TD50/ED50 [6] was > 113. It also gave a Vd [12] of 4.3 L/kg, a Cmax [13] of 1.5 uM l-1 and a half-life [14] of 47.5 h.

`CS(=O)(=O)c1ccc(-c2[nH]c(I)cc2-c2ccc(F)cc2)cc1` gave an ED50 (Rattus norvegicus [3]) of 22 mg/kg.

With `CS(=O)(=O)c1ccc(-c2[nH]c(S(=O)(=O)O)cc2-c2ccc(F)cc2)cc1.c1ccncc1` the ED50 (Rattus norvegicus [3]) was 12.7 mg/kg.

For `CCCCC1C(=O)N(c2ccccc2)N(c2ccccc2)C1=O` [PHENYLBUTAZONE], the ED50 (Rattus norvegicus [3]) was 10 mg/kg.

Work on `CS(=O)(=O)c1ccc(-c2[nH]c(Cl)cc2-c2ccc(F)cc2)cc1` yielded an F [15] of 1, a Vd [16] of 9 L/kg and a TD50 [2] of 100 µmol/kg. The ED50 (Rattus norvegicus [3]) was 0.5 mg/kg, the half-life [17] was 6.1 h and the Cmax [18] was 2.3 uM l-1. The Cmax [19] was 1.4 uM l-1, the half-life [20] was 5.8 h and the ED30 (Rattus norvegicus [5]) was 1.43 µM/kg. It also gave a TD50/ED50 [6] of 70.

With `CC(C)(C)OC(=O)n1c(Br)cc(-c2ccc(F)cc2)c1-c1ccc(S(C)(=O)=O)cc1` the ED50 (Rattus norvegicus [3]) was 31 mg/kg.

For `Cn1c(Br)c(Br)c(-c2ccc(F)cc2)c1-c1ccc(S(C)(=O)=O)cc1`, the ED50 (Rattus norvegicus [3]) was 4.16 mg/kg.

`CS(=O)(=O)c1ccc(-c2[nH]c(Br)cc2-c2ccc(F)cc2)cc1` gave an ED50 (Rattus norvegicus [21]) of 22.7 µmol/kg, a half-life [22] of 10.2 h and a TD50 [2] of 95.9 µmol/kg. The Ratio [23] was > 43, the ED50 (Rattus norvegicus [3]) was 1.05 mg/kg and the half-life [24] was 9.9 h. For the same molecule, the Cmax [25] was 2 uM l-1, the no-effect dose (Rattus norvegicus [26]) was >46 µM/kg and the Cmax [27] was 3 uM l-1. For the same molecule, the ED50 (Rattus norvegicus [5]) was 2.55 µmol/kg, the TD50/ED50 [6] was 36 and the Vd [28] was 3.5 L/kg.

In the case of `CS(=O)(=O)c1ccc(-c2[nH]c(Cl)c(Cl)c2-c2ccc(F)cc2)cc1`, the ED50 (Rattus norvegicus [3]) is reported as 1.5 mg/kg.

For `CC(C)Cc1ccc(C(C)C(=O)O)cc1` (stereo not given) [IBUPROFEN], the ED50 (Rattus norvegicus [3]) was 100 mg/kg.

`CS(=O)(=O)c1ccc(-c2[nH]c(C(=O)C(F)(F)F)cc2-c2ccc(F)cc2)cc1` showed an ED50 (Rattus norvegicus [3]) of 19.4 mg/kg.

In the case of `CCOC(=O)CCCCn1c(Cl)cc(-c2ccc(F)cc2)c1-c1ccc(S(C)(=O)=O)cc1`, the ED50 (Rattus norvegicus [3]) is reported as > 100 mg/kg.
